The source of these data is ChEMBL document CHEMBL1156919, “Synthesis and induction of apoptosis signaling pathway of ent-kaurane derivatives” (Bioorg Med Chem, 2010).

The IC50 is the concentration needed to halve the response being measured.

The source made the active and inactive calls. The rule behind the calls is not given here.

Data set [1] relates to RAW264.7. Kind of data set: Cytotoxicity against mouse RAW264.7 cells assessed as reduction in cell viability after 24 hrs by MTT assay. It is filed as functional, cell-based. Particulars: RAW264.7, 24 h. The method in brief:
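RAW 264.7 mouse macrophage line kept in RPMI 1640 with 10% FBS, L-glutamine and antibiotics. Treated with 1–100 μM for 24 h, then MTT at 37 °C for 4 h. Formazan taken up in DMSO and read at 540 nm. Triplicate, at least three independent experiments. IC50 is the concentration giving 50% loss of viability relative to untreated cells.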

For data set [2], the system named is HeLa. In words: Cytotoxicity against human HeLa cells assessed as reduction in cell viability after 24 hrs by MTT assay. Format: functional, cell-based. The method in brief:
(§1)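 Cancer cells kept in DMEM with 10% FBS, L-glutamine and antibiotics. Exposed to 1–100 μM for 24 h, then MTT at 37 °C for 4 h. Formazan dissolved in DMSO and read at 540 nm. Triplicate wells, at least three independent experiments. Viability reduction expressed against untreated cultures. IC50 is the concentration giving 50% loss of viability.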

Data set [3] deals with HepG2. Kind of data set: Cytotoxicity against human HepG2 cells assessed as reduction in cell viability after 24 hrs by MTT assay. It is filed as functional, cell-based. The conditions noted are these: HepG2, 24 h. The method in brief:
as §1
For orientation: Formazan colour is commonly taken as a measure of viable cells.

The subject of data set [4] is HT-29. Kind of data set: Cytotoxicity against human HT-29 cells assessed as reduction in cell viability after 24 hrs by MTT assay. Particulars: HT-29, 24 h. It is filed as functional, cell-based. The method in brief:
as §1

The nature of data set [5]: Toxicity in thioglycolate-induced mouse peritoneal macrophages assessed as reduction in cell viability after 24 hrs by MTT assay. It is filed as cell-based. Particulars: peritoneal macrophage cell. The method in brief:
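Primary peritoneal macrophages from thioglycolate-injected mice exposed to a range of concentrations for 24 h. Viability read by MTT at 37 °C for 4 h, formazan dissolved in DMSO, absorbance at 540 nm. Three independent experiments in duplicate, means ± SD.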

A short description of data set [6]: Toxicity in thioglycolate-induced mouse peritoneal macrophages assessed as induction of apoptosis after 24 hrs by flow cytometry. It is filed as cell-based. The conditions noted are these: peritoneal macrophage cell. The method in brief:
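Peritoneal macrophages collected from thioglycolate-injected mice and treated across a concentration range for 24 h. Stained with PI and analysed by flow cytometry for apoptotic percentage. Means ± SD of three independent experiments done in duplicate.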
(In flow cytometry, cells or beads pass a laser one at a time.)

Data set [7] concerns RAW264.7. Kind of data set: Induction of apoptosis in mouse RAW264.7 cells at 1 to 25 uM after 24 hrs by flow cytometry. It is filed as functional, cell-based. The method in brief:
(§2)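 RAW 264.7 cells exposed to 1–25 μM for 24 h. Stained with 0.005% (w/v) propidium iodide and analysed at once by flow cytometry. Apoptotic and necrotic fractions taken from a forward scatter versus PI fluorescence dot plot. Means ± SD of three independent experiments in triplicate.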

For data set [8], the system named is RAW264.7. Kind of data set: Induction of apoptosis in mouse RAW264.7 cells at 1 uM after 24 hrs by flow cytometry. Format: functional. The method in brief:
as §2

Data set [9] concerns RAW264.7. In words: Induction of apoptosis in mouse RAW264.7 cells assessed as caspase 8 activation at 5 uM after 24 hrs by fluorimetry. It is filed as functional, cell-based. The method in brief: (§3)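 RAW cells treated with 5 μM for 24 h, with or without 40 μM z-VAD. Caspase activity read fluorimetrically in cytosolic extracts. Substrates: Ac-DEVD-AMC for caspase-3, Ac-IETD-AFC for caspase-8, Ac-LEHD-AFC for caspase-9. Means ± SD of three independent experiments run in triplicate.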

Data set [10] deals with RAW264.7. In words: Induction of apoptosis in mouse RAW264.7 cells assessed as caspase 9 activation at 5 uM after 24 hrs by fluorimetry. Format: functional, cell-based. The method in brief:
as §3

Data set [11] has as its system RAW264.7. In words: Induction of apoptosis in mouse RAW264.7 cells assessed as caspase 3 activation at 5 uM after 24 hrs by fluorimetry. Format: functional, cell-based. The method in brief:
as §3

For data set [12], the system named is RAW264.7. Kind of data set: Induction of apoptosis in mouse RAW264.7 cells assessed as caspase 8 activation at 5 uM in presence of 40 uM caspase inhibitor z-VAD after 24 hrs by fluorimetric assay. It is filed as functional, cell-based. The method in brief: as §3
Data set [13] has as its system RAW264.7. In words: Induction of apoptosis in mouse RAW264.7 cells assessed as caspase 9 activation at 5 uM in presence of 40 uM caspase inhibitor z-VAD after 24 hrs by fluorimetric assay. It is filed as functional, cell-based. The method in brief: as §3
Data set [14] deals with RAW264.7. In words: Induction of apoptosis in mouse RAW264.7 cells assessed as caspase 3 activation at 5 uM in presence of 40 uM caspase inhibitor z-VAD after 24 hrs by fluorimetric assay. Format: functional, cell-based. The method in brief: as §3
Data set [15] has as its system RAW264.7. In words: Induction of apoptosis in mouse RAW264.7 cells at 5 uM in presence of 40 uM caspase inhibitor z-VAD after 24 hrs by flow cytometry. Format: functional, cell-based. The method in brief: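 RAW 264.7 cells given 5 μM for 24 h, with or without 40 μM z-VAD. Stained with 0.005% (w/v) PI and analysed by flow cytometry. Apoptotic percentage taken from a forward scatter versus PI fluorescence dot plot. Three independent experiments in triplicate, means ± SD.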

The subject of data set [16] is RAW264.7. Kind of data set: Increase in p53 protein expression in mouse RAW264.7 cells at 5 uM by Western blot. Format: functional, cell-based. The method in brief: (§4)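 RAW 264.7 cells incubated with 5 μM and sampled at several time points. Cytosolic extracts run on SDS–PAGE (10–15% gels) and blotted to PVDF. Probed for p53, Bax, Bcl-2, Bcl-xl, XIAP, IAP-1 and IAP-2, then HRP secondary and chemiluminescence. β-actin served as loading control. Protein measured by Bio-Rad assay.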
On the technique in general: Immunoblotting shows a protein as a band on a membrane.

For data set [17], the system named is RAW264.7. In words: Increase in Bax protein expression in mouse RAW264.7 cells at 5 uM by Western blot. Format: functional, cell-based. The method in brief:
as §4

Data set [18] concerns RAW264.7. Kind of data set: Decrease in Bcl-2 protein expression in mouse RAW264.7 cells at 5 uM by Western blot. Format: functional, cell-based. The method in brief:
as §4

In data set [19] the test system is RAW264.7. Kind of data set: Decrease in Bcl-xl protein expression in mouse RAW264.7 cells at 5 uM by Western blot. Format: functional, cell-based. The method in brief: as §4
Data set [20] relates to RAW264.7. Kind of data set: Decrease in IAP protein expression in mouse RAW264.7 cells at 5 uM by Western blot. It is filed as functional, cell-based. The method in brief: as §4

Turning to `C=C1C(=O)[C@@]23CC[C@H]4[C@@](C)(CCC[C@@]4(C)C(=O)OC)[C@@H]2CC[C@@H]1C3`, the half-maximal inhibitory concentration (IC50) in [1] was 1 µM; in data set [2], 50 µM; in data set [3], 75 µM; in [4], 30 µM. The values for the Activity result in [5], in data set [6] and in data set [8] were “Non-toxic”, “Non-toxic” and 50%, respectively. Besides, the result in [7], in data set [9], in [10], in data set [11], in data set [16] and in data set [17] was Active. Moreover, the outcome in data set [18], in [19] and in [20] was Active. The result in [12], in data set [13], in data set [14] and in [15] was inactive.

As for `C=C1[C@H]2CC3=C([C@H](C2)[C@@H]1O)[C@]1(C)CCC[C@@](C)(C(=O)OC)[C@H]1CC3`, the IC50 in data set [1] was 5 µM; in [2], over 100 µM; in data set [3] it was over 100 µM; in data set [4], over 100 µM. The Activity result in data set [5] and in data set [6] was “Non-toxic” each time. The outcome in [7], in [9], in [10], in [11], in data set [16] and in data set [17] was Active. Also, the outcome in data set [18], in [19] and in data set [20] was Active. The outcome in data set [12], in data set [13], in data set [14] and in [15] was inactive.
